This is a sample that favours compounds with a hit; in the whole collection about 0.73% have one here.
Keap1 Nrf2 FP: Keap1-Nrf2 protein-protein interaction inhibitors, primary screen, biochemical, fluorescence polarization, single point; Keap1 Kelch-Nrf2 peptide fluorescence polarization, 1536-well; Kelch-like ECH-associated protein 1 (Homo sapiens), Q14145; inhibition, % at 9.4 µM; hit rate 0.15% among 340,000; AID 504523, 2011; in the data active means inhibition above about 12%;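 further: human Keap1 Kelch domain with fluorescein labeled Nrf2 9mer peptide probe; higher means more block of Keap1 binding to Nrf2 peptide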
LANA DNA inh: inhibitors of KSHV C-LANA binding to DNA, primary screen, biochemical, fluorescence polarization, FAM-LBS DNA, MBP-C-LANA, single point; hit rate 0.078% among 340,000; Kaposi's sarcoma herpesvirus LANA C-terminal domain (residues 932-1162) DNA binding; inhibition, % at 9 µM;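 active means highest replicate inhibition at or above 60% at 9 µM, even if other replicates fall short; inactive means all replicates below 60% inhibition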
RTF Ca sens inh: cardiac RTF calcium sensitivity inhibitors, primary screen, biochemical, IANBD-TnC fluorescence, EC70 calcium. Troponin I, cardiac muscle (Homo sapiens) + Troponin T, cardiac muscle (Homo sapiens) + …. IANBD-labeled cardiac RTF, Ca2+ fluorescence. inhibition, % at 7.15 µM. hit rate 0.12% among 340,000;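 active means inhibition above the mean inhibition of all tested compounds plus 3 SD, cut at about 17% in these data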;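 further: assay run at fixed EC70 calcium of 1.6 mM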
Tn6 DDE FP: inhibitors of Tn6 peptide binding to fibrin DD(E), primary screen, biochemical, fluorescence polarization, human fibrin, Tn6 probe; Fibrinogen beta chain (Homo sapiens), P02675; Fibrin DD(E) TRITC-Tn6 fluorescence polarization displacement; inhibition, % at 8.3 µM; hit rate 0.21% among 370,000;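 active means inhibition above a per-campaign cutoff: mean of compounds within control limits plus 3 SD, cut at about 15% in these data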
Target sequence (P02675 whole entry, looked up): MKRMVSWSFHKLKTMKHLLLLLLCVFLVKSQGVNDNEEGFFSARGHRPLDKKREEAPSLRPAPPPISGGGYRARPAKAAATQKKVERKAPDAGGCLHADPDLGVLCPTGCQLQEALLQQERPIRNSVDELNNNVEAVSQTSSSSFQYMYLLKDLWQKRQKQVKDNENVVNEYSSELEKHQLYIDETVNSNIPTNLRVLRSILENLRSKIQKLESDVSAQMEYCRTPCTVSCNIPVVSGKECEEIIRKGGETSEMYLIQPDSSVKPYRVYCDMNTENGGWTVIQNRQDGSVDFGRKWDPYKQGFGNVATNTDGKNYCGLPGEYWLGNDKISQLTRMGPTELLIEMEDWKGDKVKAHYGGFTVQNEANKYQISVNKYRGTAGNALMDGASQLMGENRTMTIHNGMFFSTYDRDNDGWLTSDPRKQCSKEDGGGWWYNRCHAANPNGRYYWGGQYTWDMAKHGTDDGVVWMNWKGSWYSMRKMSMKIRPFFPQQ
cardiac RTF act: cardiac RTF calcium sensitivity activators, primary screen, biochemical, IANBD-TnC fluorescence, EC20 calcium; IANBD-labeled TnC RTF fluorescence at EC20 calcium; 0% EC20 calcium, 100% full calcium; activation, % at 7.2 µM; hit rate 0.24% among 340,000; AID 493008, 2010;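 active means activation above the mean over all tested compounds plus 3 SD, cut at about 30% in these data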;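 further: rise in fluorescence read as greater calcium sensitivity of cardiac thin filaments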
DDE Tn7 FP inh: inhibitors of Tn7 peptide binding to fibrin DD(E), primary screen, biochemical, fluorescence polarization, human fibrin, Tn7 probe | Fibrinogen beta chain (Homo sapiens), P02675 | FP displacement of FITC-Tn7 peptide from fibrin DD(E); 0% = median of compound wells per plate | inhibition, % at 8.3 µM | hit rate 0.13% among 370,000;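 active means inhibition above the mean of compounds falling within the control limits plus 3 SD of them, cut at about 14% in these data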
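Also added: labelled Tn7 tracer, 0.1 µM; Assay system: human fibrin DD(E) protein; Amount: 2 µM fibrin DD(E); Schedule: 10 min compound pre-incubation, 3 h probe incubation at room temperature; Repeats: one replicate per compound; Read-out basis: percent inhibition; Measured by: fluorescence polarization of the labelled Tn7 tracer.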
Keap1 TSA: Keap1 Kelch domain binders by thermal stabilisation, dose response, biophysical, thermal shift, RT-PCR instrument, cherry-pick. shares compounds with Keap1 Nrf2 FP. delta Tm; hits give high values. max delta Tm, degrees C. hit rate 8% among 400; in the data active means max delta Tm above about 0.48 degrees C
Dye-only ctr: Sypro Orange dye melt without protein, dose response, artefact control for Keap1-Nrf2 interaction inhibitor project, biochemical, thermal shift counterscreen, cherry-pick | shares compounds with Keap1 Nrf2 FP | Sypro Orange dye-only thermal melt, no protein, delta Tm; top dose 26 µM | delta Tm, degrees C (concentration not given with the values) | 140 tested, under 10 active;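 active means at highest dose tested, delta Tm positive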
Each line names hits and unclear results; the compound was inactive in the other large screens (follow-up assays come after a bar, where shown).

Cc1ccccc1Nc1nc(N)[nH]c(=O)c1N=O	none (no result: Keap1 Nrf2 FP, LANA DNA inh, RTF Ca sens inh, cardiac RTF act)
Oc1[nH]c2ccccc2c1N=Nc1ccccc1	Keap1 Nrf2 FP 19.6 | Keap1 TSA inactive
O=[N+]([O-])c1cncc([N+](=O)[O-])c1Nc1cccc(O)c1	Keap1 Nrf2 FP 35.2 | Keap1 TSA inactive
CCCCCSc1nnc2c(n1)OC(C)N(C(C)=O)c1ccccc1-2 (centres undefined)	Keap1 Nrf2 FP 13.4 | Keap1 TSA inactive
O=[N+]([O-])c1ccc(Cl)c2c1C1C=CCC1C(c1ccccn1)N2 (centres undefined)	none
O=S(=O)([N-]c1nc2ccccc2nc1-[n+]1ccccc1)c1ccccc1	none
O=C(Nc1ccc(N2CCOCC2)c(Cl)c1)c1ccc(F)cc1	none
CN1CC=C2C(C#N)=C(N)C(C#N)(C#N)C(c3ccsc3)C2C1 (centres undefined)	Keap1 Nrf2 FP 17.4 | Keap1 TSA inactive
Cc1n[nH]c(C)c1N1C(=O)c2cccc3c(N4CCCCCC4)ccc(c23)C1=O	Keap1 Nrf2 FP 15.7, cardiac RTF act 316.6 | Keap1 TSA inactive
CCCCNC(=O)c1ccc2nc(-c3ccco3)c(-c3ccco3)nc2c1	none
CSc1nsc2nc(=O)c(/C=C3\C=Nc4ccccc43)c(N)n12	Keap1 Nrf2 FP 14.2 | Keap1 TSA 0.74
COc1cccc(Cn2cc(COC(=O)NCC(C)C)nn2)c1	none (no result: Keap1 Nrf2 FP, LANA DNA inh, RTF Ca sens inh, cardiac RTF act)
COC(=O)c1cc(C)nc2c1c(C)nn2-c1ccccc1	Keap1 Nrf2 FP 43.7 | Keap1 TSA inactive | Dye-only ctr inactive
CCn1nc(-c2ccccc2)c2nc3ccccc3nc21	Keap1 Nrf2 FP 42.0, cardiac RTF act 50.1 | Keap1 TSA inactive | Dye-only ctr inactive
CC(C)Cn1c(N)c(C(=O)CSc2nnc(-c3ccco3)n2C)c(=O)n(C)c1=O	Keap1 Nrf2 FP 68.4 (no result: LANA DNA inh) | Keap1 TSA inactive
CN1CC=C2C(C#N)=C(N)C(C#N)(C#N)[C@H](c3cccs3)[C@H]2C1	Keap1 Nrf2 FP 26.0, cardiac RTF act 41.4 (no result: Tn6 DDE FP, DDE Tn7 FP inh) | Keap1 TSA inactive | Dye-only ctr inactive
COc1cc2c(cc1NC(=O)CSc1nnc(-c3ccccc3F)n1-c1ccc(C)cc1)oc1ccccc12	none (no result: Keap1 Nrf2 FP, LANA DNA inh, RTF Ca sens inh, cardiac RTF act)
O=C(COC(=O)c1ccc([N+](=O)[O-])s1)Nc1cccc(S(=O)(=O)NC2=NCCCCC2)c1	Keap1 Nrf2 FP 52.8 | Keap1 TSA inactive
CC(C)(O)C(=O)N=Nc1c(O)[nH]c2ccccc12	none
NS(=O)(=O)c1ccc(N=Nc2c[nH]c(=O)c(O)c2)cc1	Keap1 Nrf2 FP 34.5, LANA DNA inh 68.5, cardiac RTF act 58.2 | Keap1 TSA 0.54 | Dye-only ctr inactive
O=C(Cn1[nH]c(=O)c2ccccc2c1=O)OCC(=O)c1ccc(F)cc1	none
CC[C@@]1(O)C(=O)OCc2c1cc1n(c2=O)Cc2cc3c(CN(C)C)c(O)ccc3nc2-1	Keap1 Nrf2 FP 77.9, LANA DNA inh 131.4, cardiac RTF act 221.5, DDE Tn7 FP inh 29.7 | Keap1 TSA inactive
COc1ccc(OC)c(C(=O)CSc2nnc(SCc3cccc4ccccc34)s2)c1	none (no result: Keap1 Nrf2 FP, LANA DNA inh, RTF Ca sens inh, cardiac RTF act)
C=CCn1c(=O)/c(=C/c2ccsc2)s/c1=C(\C#N)C(=O)NCCN1CCOCC1	Keap1 Nrf2 FP 13.2 | Keap1 TSA inactive
COC(=O)C[C@@H]1CC[C@H]2[C@@H](COc3ccc(NS(=O)(=O)c4ccccc4F)cc3C(=O)N2C)O1	none (no result: Keap1 Nrf2 FP, LANA DNA inh, RTF Ca sens inh, cardiac RTF act)
Cc1ccc(-n2c(SCC(=O)Nc3ccc4c(c3)OCCO4)nnc2-c2ccccn2)cc1	none (no result: Keap1 Nrf2 FP, LANA DNA inh, RTF Ca sens inh, cardiac RTF act)
CC(=O)c1ccc2c(c1)C1C=CCC1C(c1ccncc1)N2 (centres undefined)	none
CCOC(=O)N/N=C/c1ccc(N(CC)CC)cc1O	none
O=C1c2cccc3c(N4CCCCC4)ccc(c23)C(=O)N1c1cccc(O)c1	Keap1 Nrf2 FP 27.0, cardiac RTF act 59.4 | Keap1 TSA inactive | Dye-only ctr inactive
Oc1ccc(Cl)cc1N=Nc1ccccc1	none
O=C1C=CC(=O)c2c(O)c(N3CCN(CCOCCO)CC3)c(Br)c(O)c21	Keap1 Nrf2 FP 24.8, Tn6 DDE FP 31.4 | Keap1 TSA inactive
O=C(NCCc1ccc(F)cc1)c1cc2ccccn2n1	none (no result: Keap1 Nrf2 FP, LANA DNA inh, RTF Ca sens inh, cardiac RTF act)
Cc1nc2c(-c3ccc(Cl)cc3)cnn2c(N)c1-c1ccc(F)cc1	none
C[C@H](CO)N1C[C@H](C)[C@@H](CN(C)S(=O)(=O)c2cccs2)Oc2ccc(NC(=O)Nc3ccccc3)cc2C1=O	none
O=C(C1=NN(c2ccccc2)C2C(=O)N(c3ccccc3)C(=O)C12)c1ccccc1 (centres undefined)	Keap1 Nrf2 FP 53.7, cardiac RTF act 33.1 | Keap1 TSA inactive | Dye-only ctr inactive
Nc1nc(N)c2c(ccc3c2ccn3Cc2cccc([N+](=O)[O-])c2)n1	none (no result: Keap1 Nrf2 FP, LANA DNA inh, RTF Ca sens inh, cardiac RTF act)
COC(=O)[C@@]12CCCCC3=C1N(CCC3)C(=O)[C@H]2CC(=O)NCC12CC3CC(CC(C3)C1)C2	none (no result: Keap1 Nrf2 FP, LANA DNA inh, RTF Ca sens inh, cardiac RTF act)
CCOc1ccc(S(=O)(=O)Nc2cccc(C(=O)NCCCn3ccnc3)c2)cc1	Keap1 Nrf2 FP 27.4 | Keap1 TSA inactive
COc1ccc(OCc2nn3c(-c4ccccc4)nnc3s2)cc1	none (no result: Keap1 Nrf2 FP, LANA DNA inh, RTF Ca sens inh, cardiac RTF act)
CCCCn1c(N)c(N(CCOC)C(=O)C2CCN(S(=O)(=O)c3ccc(C)cc3)CC2)c(=O)[nH]c1=O	none
Oc1[nH]c2ccccc2c1N=Nc1ccccc1F	Keap1 Nrf2 FP 21.4, cardiac RTF act 282.1 | Keap1 TSA inactive
COc1ccc(OC)c2c1C(=O)c1ccccc1C2=O	none (no result: Keap1 Nrf2 FP, LANA DNA inh, RTF Ca sens inh, cardiac RTF act)
COc1ccccc1Cn1c(=S)[nH]c2ccccc2c1=O	Keap1 Nrf2 FP 98.8 | Keap1 TSA inactive

Screens from PubChem.
